Published values from different studies.
Compare with care: the assays were run in different laboratories.
Cell line: HT-29
Effect on: cell growth or viability

| SMILES | assay | conditions | quantity | result |
| --- | --- | --- | --- | --- |
| COc1ccc(C(=O)/C=C/c2cccc(Br)c2)cc1S(N)(=O)=O | SRB | 48 h | GI50 | 1.6 µM |
| Cc1cc(C)n(C(=S)[S][Au][PH](CCCCCC[PH]([Au][S]C(=S)n2nc(C)cc2C)(c2ccccc2)c2ccccc2)(c2ccccc2)c2ccccc2)n1 | – | – | GI50 | 0.458 µM |
| CC/C(=C(\c1ccccc1)c1ccc(OCCN(C)C)cc1)c1ccccc1 | ATP luminescence | 72 h | EC90 | 8.4 µM |
| S=C([S][Au-][P+](CCCCCC[P+]([Au-][S]C(=S)n1cccn1)(c1ccccc1)c1ccccc1)(c1ccccc1)c1ccccc1)n1cccn1 | – | – | GI50 | 0.642 µM |
| CCN(CC)CCNC(=O)c1c(C)[nH]c(/C=C2\C(=O)Nc3ccc(F)cc32)c1C | – | 30 µM | inhibition | 59.5% |
| COc1cccc(Oc2ccccc2NC(=O)CNC(=O)c2cccc3ccccc23)c1 | SRB | 48 h | GI50 | 0.11 µM |
| Cn1c(=O)c(NN=C2C(=O)Nc3ccc(F)cc32)nc2ccccc21 | – | 30 µM | inhibition | 48.1% |
| COc1ccc(C(=O)/C=C/c2cc3c(cc2Br)OCO3)cc1S(N)(=O)=O | SRB | 48 h | GI50 | 1.9 µM |
